Assay [1] concerns wild type CaMKII kinase domain (residues 1–283). The assay is classed as binding. The note with it: ITC; for −TΔS: 25 °C, pH 7.5, Mg2+-AMPPNP, mean and standard deviation of the mean.
Assay [2] deals with CaMKII^D136N kinase domain (residues 1–283). The assay is classed as binding. The note with it: ITC, 25 °C, pH 7.5, Mg2+-AMPPNP, mean and standard deviation of the mean, n=4.
Assay [3] relates to wild type CaMKII kinase domain. Also noted: species or system Drosophila. The following applies: LC-HRMS of final ITC mixture, Mg2+-AMPCP. Summed up:
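Sample is the end-point mixture of isothermal titration calorimetry at 25 °C. MBP-dEAG channel fragment was titrated into a cell holding the Drosophila CaMKII kinase domain (residues 1–283, E. coli-expressed, wild type or D136N), with one 2 μl injection then 27 × 10 μl. Partners were first co-dialysed against 25 mM HEPES pH 7.5, 150 mM KCl, 0.5 mM TCEP, then with 1 mM MgCl₂ + 250 μM nucleotide. Final composition was 5 mM MgCl₂ and 1 mM nucleotide.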

In assay [4] the test system is CaMKII^K43M,D136N kinase domain. Put plainly: Isothermal titration calorimetry with K43M/D136N CaMKII kinase domain. The assay is classed as binding, Drosophila. The following applies: ITC, 25 °C, pH 7.5, Mg2+-AMPPNP, mean and standard deviation of the mean, n=3. Background: In ITC the heat of successive injections is recorded.
In the next assay the test system is T787A dEAG channel. Briefly: Two-electrode voltage clamp in oocytes, T787A dEAG channel. The assay is classed as cell-based, Drosophila. The following applies: Xenopus laevis oocytes, n=7–10.
The test system of a further assay is wild type dEAG channel. Briefly: Two-electrode voltage clamp in oocytes, wild type dEAG channel. The following applies: Xenopus laevis oocytes, co-expression with inactive kinase (K43M/D136N); n=6–8. The assay is classed as cell-based, Drosophila. Summed up:
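Xenopus oocytes were defolliculated with 75 µg/ml Liberase for 40–60 min in Ca²⁺-free ND96. Stage V–VI cells were injected with premixed channel and kinase cRNA, then kept 1–5 d at 16 °C in storage solution containing gentamycin. Currents were recorded by standard two-microelectrode voltage clamp under continuous perfusion with 96 mM NaCl, 2 mM KCl, 0.3 mM CaCl₂, 1 mM MgCl₂, 5 mM HEPES, pH 7.4.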
On the technique in general: Two-electrode voltage clamp holds a large cell at a set potential and records current.

Assay [5] deals with T1, CaMKII kinase domain D136N mutant (residues 1–283) (Drosophila, UniProt Q00168 1-283, D136N). Put plainly: ITC.
For assay [6], the target named is T1, CaMKII kinase domain D136N mutant …. Put plainly: ITC. The source holds these as a separate data set.
For assay [7], the target named is CaMKII kinase domain K43M/D136N mutant (Drosophila, UniProt Q00168 1-283, K43M | D136N). Put plainly: ITC.
Assay [8] addresses T2, wild type CaMKII kinase domain (residues 1–283) (Drosophila, UniProt Q00168 1-283). Briefly: ITC.
The target of assay [9] is T2, wild type CaMKII kinase domain …. Briefly: ITC. The source holds these as a separate data set.
Assay [10] has the same target. Put plainly: ITC. This is another data set of the same source.
Assay [11] addresses T1, CaMKII kinase domain D136N mutant …. Put plainly: crystal structure.
Where [12] appears, read: dEAGlong, individually fitted, n=4 (WT), n=3 (R784A, D789A).

Several values for one entry are separate records, joined by “and”; a condition that tells them apart may be missing. Equal entries are not always repeated. Where two headings read alike, the source gives them in different places. Non-standard residues stand in square brackets, D forms with d. No end group written: not given here. pT = C[C@@H](OP(=O)(O)O)[C@H](N)C(=O)O; MBP = not defined here

Chain of CaMKII kinase domain K43M/D136N mutant (Q00168 1-283 K43M/D136N): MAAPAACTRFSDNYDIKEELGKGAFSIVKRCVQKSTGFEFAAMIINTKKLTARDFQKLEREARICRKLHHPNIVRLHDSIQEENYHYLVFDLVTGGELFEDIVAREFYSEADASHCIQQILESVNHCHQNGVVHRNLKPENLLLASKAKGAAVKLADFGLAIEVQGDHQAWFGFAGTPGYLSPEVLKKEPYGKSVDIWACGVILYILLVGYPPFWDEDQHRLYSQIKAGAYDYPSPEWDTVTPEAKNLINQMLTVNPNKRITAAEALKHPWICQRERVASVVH
T1 sequence (Q00168 1-283 D136N): as the sequence (Q00168 1-283 K43M/D136N) above, with M43K counted along it
T2 sequence (Q00168 1-283): as the sequence (Q00168 1-283 K43M/D136N) above, with M43K, N136D counted along it
Chain of T787A dEAG channel (Q02280 whole entry T787A): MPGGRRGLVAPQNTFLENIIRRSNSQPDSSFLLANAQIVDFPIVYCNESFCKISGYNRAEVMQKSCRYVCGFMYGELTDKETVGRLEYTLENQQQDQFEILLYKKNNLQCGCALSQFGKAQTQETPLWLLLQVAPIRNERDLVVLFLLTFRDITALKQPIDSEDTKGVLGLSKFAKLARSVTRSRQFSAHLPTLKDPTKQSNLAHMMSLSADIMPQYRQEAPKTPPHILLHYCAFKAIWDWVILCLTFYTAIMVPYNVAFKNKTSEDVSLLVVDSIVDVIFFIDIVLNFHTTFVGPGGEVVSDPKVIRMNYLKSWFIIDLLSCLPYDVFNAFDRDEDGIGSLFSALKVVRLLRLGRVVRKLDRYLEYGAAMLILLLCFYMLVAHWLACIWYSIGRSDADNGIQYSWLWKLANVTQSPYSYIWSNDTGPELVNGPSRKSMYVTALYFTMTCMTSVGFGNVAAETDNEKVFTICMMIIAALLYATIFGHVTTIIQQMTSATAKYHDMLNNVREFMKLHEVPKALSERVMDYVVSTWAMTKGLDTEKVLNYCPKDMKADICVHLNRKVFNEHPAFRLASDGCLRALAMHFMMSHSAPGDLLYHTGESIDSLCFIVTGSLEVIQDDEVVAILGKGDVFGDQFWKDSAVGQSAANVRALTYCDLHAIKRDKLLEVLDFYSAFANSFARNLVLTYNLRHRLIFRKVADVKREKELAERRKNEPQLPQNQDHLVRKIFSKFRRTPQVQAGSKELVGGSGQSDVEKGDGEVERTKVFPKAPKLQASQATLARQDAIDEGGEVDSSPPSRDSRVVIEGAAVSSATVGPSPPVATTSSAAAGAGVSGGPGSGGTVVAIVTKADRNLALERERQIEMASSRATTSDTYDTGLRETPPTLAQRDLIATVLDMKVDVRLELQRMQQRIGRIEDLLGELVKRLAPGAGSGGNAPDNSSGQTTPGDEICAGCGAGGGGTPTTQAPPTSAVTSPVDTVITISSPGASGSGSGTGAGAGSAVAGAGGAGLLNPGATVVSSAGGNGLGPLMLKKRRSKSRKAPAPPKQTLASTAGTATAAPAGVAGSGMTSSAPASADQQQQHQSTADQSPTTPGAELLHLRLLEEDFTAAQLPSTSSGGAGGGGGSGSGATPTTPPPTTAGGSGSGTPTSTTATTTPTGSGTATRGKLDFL

As to “EAGlong^D789A: alanine mutant D789A of MBP-dEAGlong ({MBP}-VFPKAPKLQASQATLARQDTIAEGGEVDSSPPSRDSRVVIEGAAVSSATVGPS; reading uncertain)”, in assay [1] (setting [12]), the “−TΔS” value is 5.7 ± 2.3 kcal/mol.

In the case of “EAGlong^R784A: alanine mutant R784A of MBP-dEAGlong ({MBP}-VFPKAPKLQASQATLAAQDTIDEGGEVDSSPPSRDSRVVIEGAAVSSATVGPS; reading uncertain)”, the “−TΔS” value in [1] (setting [12]) came out at 4.4 ± 4.7 kcal/mol.

“EAGshort: dEAG residues 768 to 795 with mutations S778N and T781K, fused to maltose-binding protein ({MBP}-VFPKAPKLQANQAKLARQDTIDEGGEVD; reading uncertain; also: N-terminal His6, state not given here)”: the “−TΔS” value came to 5.3 ± 3.8 kcal/mol in assay [2]; 8.7 ± 0.1 kcal/mol in assay [4]; 11.4 ± 0.9 kcal/mol in assay [1] (dEAGshort, wild type kinase, n=3). Further, the “phosphorylation state of fragment at end of ITC” value in assay [3] is “dephosphorylated during the titration”.

As to “dEAGlong^P: phosphorylated dEAGlong channel fragment used in crystal structure (VFPKAPKLQASQATLARQD[pT]IDEGGEVDSSPPSRDSRVVIEGAAVSSATVGPS; also: phosphothreonine at T787)”, the “affinity relative to typical kinase-substrate (KD ~200 μM)” value in assay [1] (fold tighter than expected for a kinase-substrate, typical KD from ref 27) was “approximately 200 fold”.

On to “inactive Drosophila kinase: full-length Drosophila CaMKII with two point mutations (K43M/D136N) in the active site”, for which the “effect of co-expressed kinase on channel activity” value in the assay with T787A dEAG channel is on record as “loss of measurable currents”. For the same molecule, the “reduction of channel current” value with wild type dEAG channel is listed as “more than 10 fold”.

One may read the Kd as a measure of binding affinity in units of concentration. A higher Kd goes with weaker binding. The stoichiometry N is a count of units in the complex or per binding partner. Regarding {MBP}-VFPKAPKLQANQAKLARQD[pT]IDEGGEVD (domain or fragment, Drosophila, UniProt Q02280 768-795, looked up, reading uncertain) [MBP-dEAG_(short)^P (phosphorylated dEAG_(short), phosphorylated at T787)], in [5], the Kd was 0.475 nM, the dH was -8.9 kcal/mol and the “stoichiometry N” value worked out at 1.07.

As to VFPKAPKLQANQAKLARQDTIDEGGEVD (domain or fragment, UniProt Q02280 768-795, looked up), the Kd in assay [6] amounted to 197 nM; in [7], 173 nM; in [8] it was 94 nM; in [5], 216 nM. Besides, the dH is -14.5 kcal/mol in [6], -18 kcal/mol in [7], -21 kcal/mol in assay [8] and -16.3 kcal/mol in assay [5]. For the same molecule, the “stoichiometry N” value came out at 0.81 in [6], 0.79 in [7], 0.86 in assay [8] and 0.83 in assay [5].

B1: MBP-dEAG_(long) (wild-type Drosophila EAG CaMKII-binding fragment, residues 768 to 820, fused to maltose-binding protein) (domain or fragment, UniProt Q02280 768-820, looked up)
chain: {MBP}-VFPKAPKLQASQATLARQDTIDEGGEVDSSPPSRDSRVVIEGAAVSSATVGPS
modifications: reading uncertain
B1: in assay [9], the Kd came out at 674 nM, the dH is -17.3 kcal/mol and the “stoichiometry N” value came out at 0.96. In addition, in assay [10], binding was put at a Kd of 1000 nM, the dH is -7.3 kcal/mol and the “stoichiometry N” value was found to be 0.94.

B2: MBP-dEAG_(long) E793A (domain or fragment, Drosophila, UniProt Q02280 768-820, looked up)
chain: VFPKAPKLQASQATLARQDTIDEGGAVDSSPPSRDSRVVIEGAAVSSATVGPS
For the molecule B2, in assay [9], the Kd was found to be 1680 nM, the dH is -16.7 kcal/mol and the “stoichiometry N” value is 0.978.

B3: MBP-dEAG_(long) Q785A (domain or fragment, Drosophila, UniProt Q02280 768-820, looked up)
chain: VFPKAPKLQASQATLARADTIDEGGEVDSSPPSRDSRVVIEGAAVSSATVGPS
In the case of B3, in assay [9], the equilibrium dissociation constant (Kd) came out at 12600 nM; the dH is -18.5 kcal/mol; the “stoichiometry N” value is 0.747 and 0.664.

B4: MBP-dEAG_(long) R784A (domain or fragment, Drosophila, UniProt Q02280 768-820, looked up)
chain: VFPKAPKLQASQATLAAQDTIDEGGEVDSSPPSRDSRVVIEGAAVSSATVGPS
On to B4, for which, in assay [9], binding was characterised by a dissociation constant (Kd) of 47000 nM, the dH was -10.3 kcal/mol and the “stoichiometry N” value was found to be 0.85.

B5: MBP-dEAG_(long) L782A (domain or fragment, Drosophila, UniProt Q02280 768-820, looked up)
chain: VFPKAPKLQASQATAARQDTIDEGGEVDSSPPSRDSRVVIEGAAVSSATVGPS
As for B5, in [9], the Kd was determined as 24600 nM; the dH was -3.75 kcal/mol; the “stoichiometry N” value was 1.28 and 0.645.

B6: MBP-dEAG_(long) E790A (domain or fragment, Drosophila, UniProt Q02280 768-820, looked up)
chain: VFPKAPKLQASQATLARQDTIDAGGEVDSSPPSRDSRVVIEGAAVSSATVGPS
In the case of B6, in assay [9], the dissociation constant (Kd) amounted to 2430 nM, the dH was -15.7 kcal/mol and the “stoichiometry N” value is 1.06.

B7: MBP-dEAG_(long) I788A (domain or fragment, Drosophila, UniProt Q02280 768-820, looked up)
chain: VFPKAPKLQASQATLARQDTADEGGEVDSSPPSRDSRVVIEGAAVSSATVGPS
Regarding B7, in [9], the Kd was found to be 80300 nM; the dH was -10.5 kcal/mol; the “stoichiometry N” value is 0.667 and 1.09.

B8: MBP-dEAG_(long) D789A (domain or fragment, Drosophila, UniProt Q02280 768-820, looked up)
chain: VFPKAPKLQASQATLARQDTIAEGGEVDSSPPSRDSRVVIEGAAVSSATVGPS
Consider B8, for which, in assay [9], the dissociation constant (Kd) stood at 7300 nM, the dH is -12.7 kcal/mol and the “stoichiometry N” value worked out at 1.02.

B9: phosphorylated dEAG_(long) channel fragment (dEAG_(long)^P), MBP removed (domain or fragment, Drosophila, UniProt Q02280 768-820, looked up)
chain: VFPKAPKLQASQATLARQD[pT]IDEGGEVDSSPPSRDSRVVIEGAAVSSATVGPS
modifications: also: phosphothreonine at T787
In the case of B9, the binding result in [11] was “binds”.

Values taken from paper PMC6658111 (Journal of molecular biology, 2018).
